Test results published in ChEMBL document CHEMBL1641377, “Discovery of novel, potent, selective, and orally active human glucagon receptor antagonists containing a pyrazole core” (Bioorg Med Chem Lett, 2011).
One block for each molecule: values may come before it. Activity calls are given as the source filed them. No cut-off for these calls is given here.

How the values were obtained:
[1] = biological target: T1, Glucagon receptor (Homo sapiens, UniProt P47871); assay: Displacement of [125I]glucagon from human GCGR expressed in CHO cells; assay type: cell-based
T1 sequence (P47871 whole entry): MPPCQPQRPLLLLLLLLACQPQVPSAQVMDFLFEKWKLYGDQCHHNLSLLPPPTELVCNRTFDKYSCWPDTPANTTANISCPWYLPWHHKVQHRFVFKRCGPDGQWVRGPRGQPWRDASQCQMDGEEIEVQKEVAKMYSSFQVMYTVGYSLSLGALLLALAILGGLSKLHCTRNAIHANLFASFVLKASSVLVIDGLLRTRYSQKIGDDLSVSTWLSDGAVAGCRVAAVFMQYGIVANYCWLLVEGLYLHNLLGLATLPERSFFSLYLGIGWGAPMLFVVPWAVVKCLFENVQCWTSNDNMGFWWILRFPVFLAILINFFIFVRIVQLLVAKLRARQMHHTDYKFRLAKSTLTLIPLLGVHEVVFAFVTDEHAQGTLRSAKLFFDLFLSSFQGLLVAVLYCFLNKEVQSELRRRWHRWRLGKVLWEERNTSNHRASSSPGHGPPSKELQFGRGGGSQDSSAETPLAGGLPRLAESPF
Procedure, shortened: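 Binding inhibition of 125I-glucagon to human GCGR expressed in CHO cell membranes; IC50 reported, n given where replicated.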

[2] = biological target: T2, Gastric inhibitory polypeptide receptor (Homo sapiens) (UniProt P48546); assay: Antagonist activity at human GIPR expressed in CHO cells assessed as inhibition of glucagon-induced cAMP accumulation at 10 uM; assay type: functional, cell-based
T2 sequence (whole entry): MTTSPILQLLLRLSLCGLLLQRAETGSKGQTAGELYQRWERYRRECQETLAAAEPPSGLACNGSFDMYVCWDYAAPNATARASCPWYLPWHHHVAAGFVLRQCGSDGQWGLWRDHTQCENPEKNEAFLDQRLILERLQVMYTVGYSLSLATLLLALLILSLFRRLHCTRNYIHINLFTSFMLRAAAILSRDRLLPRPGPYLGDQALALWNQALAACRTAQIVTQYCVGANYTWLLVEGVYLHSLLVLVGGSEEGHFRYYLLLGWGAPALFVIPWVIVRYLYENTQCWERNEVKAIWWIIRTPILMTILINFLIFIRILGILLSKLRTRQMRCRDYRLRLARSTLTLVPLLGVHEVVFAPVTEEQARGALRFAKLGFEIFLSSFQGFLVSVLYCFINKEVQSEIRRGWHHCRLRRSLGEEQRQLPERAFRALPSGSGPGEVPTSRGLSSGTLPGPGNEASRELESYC

[3] = biological target: T3, Gastric inhibitory polypeptide receptor (Homo sapiens, UniProt P48546); assay: Antagonist activity at human GIPR expressed in CHO cells assessed as inhibition of glucagon-induced cAMP accumulation; assay type: functional, cell-based
T3 sequence (P48546 whole entry): T2 sequence (whole entry)

[4] = biological target: T1, Glucagon receptor; assay: Antagonist activity at human GCGR expressed in CHO cells assessed as inhibition of glucagon-induced cAMP accumulation; assay type: functional, cell-based
Procedure, shortened: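 Inhibition of glucagon-induced cAMP accumulation in CHO cells transfected with human GCGR; IC50 derived, n given where replicated.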

[5] = system: Mus musculus; assay: Antidiabetic activity in transgenic mouse expressing human GCGR assessed as inhibition of glucagon-induced blood glucose excursion at 10 mg/kg, po administered 60 mins before glucagon challenge measured after 48 mins; assay type: functional, organism-based; set-up: dose 10 mg/kg
Procedure, shortened: (§1)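 hGCGR transgenic mice (only functional receptor is human GCGR), 9 per group, given compound orally, then glucagon 15 µg/kg IP 60 min later (one arm dosed 30 mpk three hours before challenge); blood glucose monitored at 12, 24, 36 and 48 min after glucagon.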

[6] = Blood clearance in po dosed mouse; assay type: ADME, organism-based
[7] = Half life in po dosed mouse; assay type: ADME, organism-based; details: in vivo
[8] = system: Mus musculus; assay: Dose normalized AUC in po dosed mouse; assay type: ADME, organism-based; details: in vivo
[9] = system: Mus musculus; assay: Antidiabetic activity in transgenic mouse expressing human GCGR assessed as inhibition of glucagon-induced blood glucose excursion at 30 mg/kg, po administered 60 mins before glucagon challenge measured after 48 mins; assay type: functional, organism-based; set-up: dose 30 mg/kg; procedure, shortened: as §1

- IC50 [1]: 5300 nM
- IC50 [3]: > 10000 nM
Compound: O=C(Nc1nnn[nH]1)c1ccc(Cc2cn(-c3ccc(OC(F)(F)F)cc3)nc2C2CCCCC2)cc1

- IC50 [1]: 39 nM
- IC50 [4]: 44 nM
- IC50 [3]: 7100 nM
Compound: O=C(Nc1nnn[nH]1)c1ccc(Cn2nc(-c3cc(Cl)cc(Cl)c3)cc2-c2ccc(OC(F)(F)F)cc2)cc1

- IC50 [1]: 480 nM
- inhibition [2]: 6%
Compound: CC(C)(C)[C@H]1CC[C@H](c2cc(-c3ccc(OC(F)(F)F)cc3)nn2Cc2ccc(C(=O)NCCC(=O)O)cc2)CC1

- IC50 [1]: 63 nM
- IC50 [4]: 170 nM
- IC50 [3]: 5700 nM
Compound: CC(C)(C)[C@H]1CC[C@H](c2cc(-c3ccc(OC(F)(F)F)cc3)nn2Cc2ccc(C(=O)Nc3nnn[nH]3)cc2)CC1

- IC50 [1]: 220 nM
Compound: CS(=O)(=O)c1ccc(-c2cc(-c3ccc(OC(F)(F)F)cc3)nn2Cc2ccc(C(=O)Nc3nnn[nH]3)cc2)cc1

- IC50 [1]: 36 nM
- IC50 [4]: 35 nM
- IC50 [3]: 3000 nM
Compound: O=C(Nc1nnn[nH]1)c1ccc(Cn2nc(-c3ccc(OC(F)(F)F)cc3)cc2-c2cc(Cl)cc(Cl)c2)cc1

- IC50 [1]: 3.2 nM
- IC50 [4]: 46 nM
- IC50 [3]: 45 nM
Compound: CC(C)(C)[C@H]1CC[C@H](N(Cc2ccc(C(=O)Nc3nn[nH]n3)cc2)C(=O)Nc2ccc(OC(F)(F)F)cc2)CC1

- IC50 [1]: 120 nM
- IC50 [4]: 160 nM
- IC50 [3]: 2100 nM
- CL/F [6]: 8.2 mL/min/kg
- half-life [7]: 2.7 h
- AUC [8]: 1.5 µM·kg·h/mg
Compound: O=C(Nc1nn[nH]n1)c1ccc(Cn2nc(-c3ccc(OC(F)(F)F)cc3)cc2C2CCCCC2)cc1

- IC50 [1]: 570 nM
Compound: CS(=O)(=O)c1ccc(-c2cc(-c3ccc(OC(F)(F)F)cc3)n(Cc3ccc(C(=O)Nc4nnn[nH]4)cc3)n2)cc1

- IC50 [1]: 43 nM
- IC50 [4]: 47 nM
- inhibition [2]: 46%
Compound: O=C(Nc1nn[nH]n1)c1ccc(Cn2nc(-c3ccc(OC(F)(F)F)cc3)cc2-c2ccc(OC(F)(F)F)cc2)cc1
- inhibition [9]: Active
- inhibition [5]: Active

- IC50 [1]: 120 nM
- IC50 [3]: > 10000 nM
Compound: O=C(NCc1nnn[nH]1)c1ccc(Cn2nc(-c3cc(Cl)cc(Cl)c3)cc2-c2ccc(OC(F)(F)F)cc2)cc1

- IC50 [1]: 3800 nM
- IC50 [3]: 2800 nM
Compound: O=C(O)CCNC(=O)c1ccc(Cn2nc(-c3ccc(OC(F)(F)F)cc3)cc2C2CCCCC2)cc1

- IC50 [1]: 4200 nM
- inhibition [2]: 42%
Compound: O=C(Nc1nn[nH]n1)c1ccc(Cc2cc(-c3ccc(OC(F)(F)F)cc3)nn2C2CCCCC2)cc1

- IC50 [1]: 130 nM
- IC50 [3]: 6000 nM
Compound: CC(c1ccc(C(=O)Nc2nnn[nH]2)cc1)n1nc(-c2ccc(OC(F)(F)F)cc2)cc1-c1ccc(OC(F)(F)F)cc1 (stereo unspecified)

- IC50 [1]: 810 nM
- IC50 [3]: 910 nM
Compound: O=C(Nc1nn[nH]n1)c1ccc(Cn2nc(C3CCCCC3)cc2-c2ccc(OC(F)(F)F)cc2)cc1

- IC50 [1]: 2900 nM
- inhibition [2]: 50%
Compound: O=C(Nc1nn[nH]n1)c1ccc(Cc2cc(-c3ccc(OC(F)(F)F)cc3)n(C3CCCCC3)n2)cc1

- inhibition [2]: 36%
Compound: CS(=O)(=O)c1ccc(-c2cc(-c3ccc(OC(F)(F)F)cc3)nn2Cc2ccc(C(=O)Nc3nn[nH]n3)cc2)cc1

- IC50 [1]: 520 nM
- inhibition [2]: 21%
Compound: CC(c1ccc(Cl)cc1)c1cc(-c2ccc(OC(F)(F)F)cc2)nn1Cc1ccc(C(=O)Nc2nn[nH]n2)cc1 (stereo unspecified)

- inhibition [2]: 45%
Compound: CS(=O)(=O)c1ccc(-c2cc(-c3ccc(OC(F)(F)F)cc3)n(Cc3ccc(C(=O)Nc4nn[nH]n4)cc3)n2)cc1

Second part, the molecule before the results:

Compound: O=C(Nc1nn[nH]n1)c1cccc(Cn2nc(-c3ccc(OC(F)(F)F)cc3)cc2-c2ccc(OC(F)(F)F)cc2)c1
- IC50 [1]: 1100 nM
- inhibition [2]: 2%

Compound: O=C(NCc1nn[nH]n1)c1ccc(Cn2nc(-c3cc(Cl)cc(Cl)c3)cc2-c2ccc(OC(F)(F)F)cc2)cc1
- inhibition [5]: inactive

Compound: O=C(O)CCCNC(=O)c1cccc(Cn2nc(-c3ccc(OC(F)(F)F)cc3)cc2-c2ccc(OC(F)(F)F)cc2)c1
- IC50 [1]: 1100 nM
- inhibition [2]: 49%

Compound: CC(c1ccc(Cl)cc1)c1cc(-c2ccc(OC(F)(F)F)cc2)n(Cc2ccc(C(=O)Nc3nn[nH]n3)cc2)n1 (stereo unspecified)
- IC50 [1]: 430 nM
- inhibition [2]: 20%

Compound: O=C(O)CCNC(=O)c1cccc(Cn2nc(-c3ccc(OC(F)(F)F)cc3)cc2-c2ccc(OC(F)(F)F)cc2)c1
- IC50 [1]: 330 nM
- inhibition [2]: 73%

Compound: O=C(NC[C@@H](O)C(=O)O)c1ccc(Cn2nc(-c3cc(Cl)cc(Cl)c3)cc2-c2ccc(OC(F)(F)F)cc2)cc1
- IC50 [1]: 28 nM
- IC50 [3]: > 25000 nM

Compound: O=C(O)CCNC(=O)c1ccc(Cc2cc(-c3ccc(OC(F)(F)F)cc3)n(C3CCCCC3)n2)cc1
- IC50 [1]: 1700 nM

Compound: O=C(O)CCNC(=O)c1ccc(Cc2cnn(-c3ccc(OC(F)(F)F)cc3)c2C2CCCCC2)cc1
- IC50 [1]: 7200 nM
- IC50 [3]: > 25000 nM

Compound: O=C(O)CCNC(=O)c1ccc(Cn2nc(-c3ccc(OC(F)(F)F)cc3)cc2-c2ccc(OC(F)(F)F)cc2)cc1
- IC50 [1]: 490 nM
- IC50 [4]: 370 nM

Compound: CC(c1ccc(Cl)cc1)c1cc(-c2ccc(OC(F)(F)F)cc2)nn1Cc1ccc(C(=O)NCCC(=O)O)cc1 (stereo unspecified)
- IC50 [1]: 730 nM
- inhibition [2]: 22%

Compound: O=C(O)CCCNC(=O)c1ccc(Cn2nc(-c3ccc(OC(F)(F)F)cc3)cc2-c2ccc(OC(F)(F)F)cc2)cc1
- IC50 [1]: 1100 nM
- inhibition [2]: 15%

Compound: O=C(O)CCNC(=O)c1ccc(Cc2cn(-c3ccc(OC(F)(F)F)cc3)nc2C2CCCCC2)cc1
- IC50 [1]: 1200 nM
- IC50 [3]: 7400 nM

Compound: O=C(Nc1nn[nH]n1)c1ccc(Cc2cnn(-c3ccc(OC(F)(F)F)cc3)c2C2CCCCC2)cc1
- IC50 [1]: 16000 nM
- IC50 [3]: > 20000 nM

Compound: CS(=O)(=O)c1ccc(-c2cc(-c3ccc(OC(F)(F)F)cc3)n(Cc3ccc(C(=O)NCCC(=O)O)cc3)n2)cc1
- IC50 [1]: 2700 nM
- inhibition [2]: 43%

Compound: O=C(O)CNC(=O)c1cccc(Cn2nc(-c3ccc(OC(F)(F)F)cc3)cc2-c2ccc(OC(F)(F)F)cc2)c1
- IC50 [1]: 2900 nM
- inhibition [2]: 34%

Compound: CC(C)(C)[C@H]1CC[C@H](N(Cc2ccc(C(=O)NCCC(=O)O)cc2)C(=O)Nc2ccc(OC(F)(F)F)cc2)CC1
- IC50 [1]: 21 nM
- IC50 [4]: 140 nM
- IC50 [3]: 1300 nM

Compound: CC(c1ccc(Cl)cc1)c1cc(-c2ccc(OC(F)(F)F)cc2)n(Cc2ccc(C(=O)NCCC(=O)O)cc2)n1 (stereo unspecified)
- IC50 [1]: 2400 nM
- inhibition [2]: 0%

Compound: O=C(O)CCNC(=O)c1ccc(Cc2cc(-c3ccc(OC(F)(F)F)cc3)nn2C2CCCCC2)cc1
- IC50 [1]: 2900 nM
- inhibition [2]: 39%

Compound: O=C(Nc1nn[nH]n1)c1ccc(Cn2nc(-c3cc(Cl)cc(Cl)c3)cc2-c2ccc(OC(F)(F)F)cc2)cc1
- inhibition [9]: Active
- inhibition [5]: inactive

Compound: CC(c1ccc(C(=O)NCCC(=O)O)cc1)n1nc(-c2ccc(OC(F)(F)F)cc2)cc1-c1ccc(OC(F)(F)F)cc1 (stereo unspecified)
- IC50 [1]: 250 nM
- inhibition [2]: 46%

Compound: O=C(O)CNC(=O)c1ccc(Cn2nc(-c3ccc(OC(F)(F)F)cc3)cc2-c2ccc(OC(F)(F)F)cc2)cc1
- IC50 [1]: 3000 nM
- IC50 [4]: 1300 nM
- inhibition [2]: -3%

Compound: CN(CCC(=O)O)C(=O)c1ccc(Cn2nc(-c3ccc(OC(F)(F)F)cc3)cc2-c2ccc(OC(F)(F)F)cc2)cc1
- IC50 [1]: 7200 nM
- inhibition [2]: 9%

Compound: O=C(O)CCNC(=O)c1ccc(Cn2nc(-c3ccc(OC(F)(F)F)cc3)cc2-c2cc(Cl)cc(Cl)c2)cc1
- IC50 [1]: 95 nM
- IC50 [4]: 230 nM
- inhibition [2]: 21%

Compound: CS(=O)(=O)c1ccc(-c2cc(-c3ccc(OC(F)(F)F)cc3)nn2Cc2ccc(C(=O)NCCC(=O)O)cc2)cc1
- IC50 [1]: 1200 nM
- inhibition [2]: 31%

Compound: CC(C)(C)[C@H]1CC[C@H](c2cc(-c3ccc(OC(F)(F)F)cc3)nn2Cc2ccc(C(=O)Nc3nn[nH]n3)cc2)CC1
- inhibition [9]: Active
- inhibition [5]: Active
